Assay results gathered from unrelated publications.
Compare with care: the assays were run in different laboratories.
Target: RAC-beta serine/threonine-protein kinase (AKT2, Homo sapiens, UniProt P31751)

CCN1CCN(Cc2ccc(C(=O)Nc3ccc(C)c(Oc4ccc5c(c4)CC(=O)N5)c3)cc2C(F)(F)F)CC1
remaining binding (binding; competition with immobilised ligand; 1 µM): 100%

COc1ccc2c(O[C@@H]3C[C@H]4C(=O)N[C@]5(C(=O)O)CC5/C=C\CCCCC[C@H](NC(=O)OC5CCCC5)C(=O)N4C3)cc(-c3csc(NC(=O)C(C)C)n3)nc2c1C (stereo partly drawn)
remaining binding (cell-free assay; competition with immobilised ligand; 1 µM): 89%

Cc1cnc(Nc2ccc(C(=O)N3CCC(N4CCCC4)CC3)cc2)nc1-c1cc2ccccc2s1
remaining binding (binding; competition with immobilised ligand; 1 µM): 83%

O=C(NCC1CCOCC1)c1n[nH]cc1NC(=O)c1c(F)cccc1F
remaining binding (binding; competition with immobilised ligand; 1 µM): 100%

O=C(O)[C@H]1[C@H](Cn2nnc3ccccc3c2=O)CC[C@@H]1C(=O)c1ccc(OCCC2CCOCC2)cc1
remaining binding (cell-free assay; competition with immobilised ligand; 1 µM): 88%

O=C(c1ccc(Nc2ncc(Cl)c(-c3ccc(Cl)s3)n2)cc1)N1CCC(N2CCCC2)CC1
remaining binding (binding; competition with immobilised ligand; 1 µM): 89%

CC(C)CC(=O)N1CCc2nc(-c3ccc(Br)cc3)nc(N(C)Cc3ccccc3)c2C1
remaining binding (cell-free assay; competition with immobilised ligand; 0.1 µM): 100%

COc1ncc2cc3ccccc3nc2c1C#N
remaining binding (cell-free assay; competition with immobilised ligand; 5 µM): 95%

CNC(=O)[C@@H]1CC[C@@H](n2c(-c3ccc4cnccc4c3)nc3ccc(C(=O)NCc4cccc(C(N)=O)c4)cc32)C1
remaining binding (binding; competition with immobilised ligand; 1 µM): 100%

C[C@H]1CCN(c2nccc(-c3cnn4ncccc34)n2)C1
remaining binding (binding; 1 µM): 100%

CN(C)CC#Cc1ccc(OCCCc2sc(N3CCc4cccc(C(=O)Nc5nc6ccccc6s5)c4C3)nc2C(=O)O)c(F)c1
remaining binding (cell-free assay; competition with immobilised ligand; 1 µM): 100%

N#Cc1ccccc1CSc1nnc2c(n1)[nH]c1ccccc12
remaining binding (binding; competition with immobilised ligand; 10 µM): 93%

F[C@@H]1CCN(c2nccc(-c3cnn4ncccc34)n2)C1
remaining binding (binding; 1 µM): 86%

C=CC(=O)N1CCC(C(=O)NCC(=O)N2CCN(c3nc(-c4cnc(N)nc4C(F)F)nc(N4CCOCC4)n3)CC2)CC1
remaining binding (binding; competition with immobilised ligand; 1 µM): 100%

CN(C)c1nccc(-c2cnn3ncccc23)n1
remaining binding (binding; 1 µM): 100%

Cc1c[nH]c2nccc(Oc3c(F)cc(Nc4cc(Cl)nc(N)n4)cc3F)c12
remaining binding (cell-free assay; competition with immobilised ligand; 0.1 µM): 98%

N[C@@H]1CCN(c2nccc(-c3cnn4ncccc34)n2)C1
remaining binding (binding; 1 µM): 100%

O=C(NCCCN1CCOCC1)c1ccc(Nc2nccc(-c3cc4ccccc4s3)n2)cc1
remaining binding (binding; competition with immobilised ligand; 1 µM): 87%

CC(=O)N1CCC(c2ccc(C(=O)NC(=N)N)cc2C(F)(F)F)CC1
remaining binding (cell-free assay; competition with immobilised ligand; 1 µM): 99%

COc1ccnn2ncc(-c3ccnc(N(C)C)n3)c12
remaining binding (binding; 1 µM): 100%

C[C@@H]1CN(c2ccc3ncc(-c4ccc5[nH]nc(C6CC6)c5c4)n3n2)C[C@H](C)O1
remaining binding (binding; competition with immobilised ligand; 0.5 µM): 97%

CCS(=O)(=O)c1cc2cc(C[C@@](O)(CC(C)(C)c3ccc(F)cc3C(N)=O)C(F)(F)F)[nH]c2cn1
remaining binding (cell-free assay; competition with immobilised ligand; 1 µM): 93%

Nc1ncc2c(n1)-c1c([nH]c3ccc(C#CC4CC4)cc13)CCCC2
remaining binding (binding; competition with immobilised ligand; 1 µM): 100%

Cc1cnn2ncc(-c3ccnc(N(C)C)n3)c2c1
remaining binding (binding; 1 µM): 100%
